Legend:
[1] = molecular target: Glycogen synthase kinase-3 beta (Homo sapiens) (UniProt P49841); assay: Inhibition of recombinant GSK3B (unknown origin) at 5 uM by FRET-based Z'-LYTE assay
Procedure, shortened: (§1)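 Single-point panel screen at 5 μM in duplicate. ATP is at the apparent Km of each kinase, and the Z'-LYTE FRET peptide substrate is used. Each point has two control wells: a protease control for interference with development and a fluorescence control for interference with the FRET read-out. Values above 100% are treated as maximal inhibition and values below 0% as none.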

[2] = molecular target: Serine/threonine-protein kinase MARK2 (Homo sapiens) (UniProt Q7KZI7); assay: Inhibition of recombinant MARK2 (unknown origin) at 5 uM by FRET-based Z'-LYTE assay; procedure, shortened: as §1
[3] = molecular target: Cyclin-dependent kinase 1/cyclin B1 (Homo sapiens) (UniProt P06493+P14635); assay: Inhibition of recombinant CDK1/cyclin B (unknown origin) at 5 uM by FRET-based Z'-LYTE assay; type: protein-complex assay; procedure, shortened: as §1
Cyclin-dependent kinase 1/cyclin B1 (Homo sapiens), sequence (P06493 whole entry, looked up): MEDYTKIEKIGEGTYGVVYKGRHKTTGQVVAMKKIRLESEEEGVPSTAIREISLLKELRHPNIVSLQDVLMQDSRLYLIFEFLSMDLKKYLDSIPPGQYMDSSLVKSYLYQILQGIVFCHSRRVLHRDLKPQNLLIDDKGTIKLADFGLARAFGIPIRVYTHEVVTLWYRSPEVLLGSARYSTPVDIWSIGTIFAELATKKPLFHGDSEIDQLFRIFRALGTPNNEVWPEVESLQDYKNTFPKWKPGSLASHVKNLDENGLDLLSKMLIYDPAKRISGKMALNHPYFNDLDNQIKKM
Cyclin-dependent kinase 1/cyclin B1 (Homo sapiens), sequence (P14635 whole entry, looked up): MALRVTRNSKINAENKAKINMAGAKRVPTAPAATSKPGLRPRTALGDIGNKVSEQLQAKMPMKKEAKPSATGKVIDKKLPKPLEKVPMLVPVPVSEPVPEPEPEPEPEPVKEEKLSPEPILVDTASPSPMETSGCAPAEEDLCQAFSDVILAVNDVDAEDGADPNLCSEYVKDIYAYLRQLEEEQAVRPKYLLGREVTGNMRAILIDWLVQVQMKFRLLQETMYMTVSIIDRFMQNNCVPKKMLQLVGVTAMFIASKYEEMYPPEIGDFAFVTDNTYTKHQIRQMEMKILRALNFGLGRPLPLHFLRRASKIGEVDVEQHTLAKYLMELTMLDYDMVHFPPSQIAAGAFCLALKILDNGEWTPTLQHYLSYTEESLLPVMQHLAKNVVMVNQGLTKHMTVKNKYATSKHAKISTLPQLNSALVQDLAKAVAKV

[4] = molecular target: T1, Mitogen-activated protein kinase 1 (Homo sapiens, UniProt P28482); assay: Inhibition of recombinant MAPK1 (unknown origin) at 5 uM by FRET-based Z'-LYTE assay; procedure, shortened: as §1
T1 sequence (P28482 whole entry, canonical isoform): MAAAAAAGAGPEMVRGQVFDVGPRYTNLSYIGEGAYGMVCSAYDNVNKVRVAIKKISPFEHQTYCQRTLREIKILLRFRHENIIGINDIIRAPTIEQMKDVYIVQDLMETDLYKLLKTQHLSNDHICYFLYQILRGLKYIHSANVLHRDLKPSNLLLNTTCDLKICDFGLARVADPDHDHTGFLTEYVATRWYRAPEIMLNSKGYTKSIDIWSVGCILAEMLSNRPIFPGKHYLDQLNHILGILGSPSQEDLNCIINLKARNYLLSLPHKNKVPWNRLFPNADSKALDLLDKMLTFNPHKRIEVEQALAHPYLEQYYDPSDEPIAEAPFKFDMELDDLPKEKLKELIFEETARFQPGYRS

[5] = molecular target: Phosphorylase b kinase gamma catalytic chain, liver/testis isoform (Homo sapiens) (UniProt P15735); assay: Inhibition of recombinant PHKG2 (unknown origin) at 5 uM by FRET-based Z'-LYTE assay; procedure, shortened: as §1
[6] = molecular target: Tyrosine-protein kinase SYK (Homo sapiens) (UniProt P43405); assay: Inhibition of recombinant SYK (unknown origin) at 5 uM by FRET-based Z'-LYTE assay
Procedure, shortened: (§2)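 Z'-LYTE FRET peptide (coumarin/fluorescein) phosphorylation was followed by protease development. Wells included a protease control for interference with development and a fluorescence control for interference with the FRET read. Values above 100% or below 0% were treated as maximal or no inhibition.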

[7] = molecular target: Dual specificity tyrosine-phosphorylation-regulated kinase 3 (Homo sapiens) (UniProt O43781); assay: Inhibition of recombinant DYRK3 (unknown origin) at 5 uM by FRET-based Z'-LYTE assay; procedure, shortened: as §1
[8] = molecular target: Angiopoietin-1 receptor (Homo sapiens) (UniProt Q02763); assay: Inhibition of recombinant TEK (unknown origin) at 5 uM by FRET-based Z'-LYTE assay; procedure, shortened: as §2
[9] = molecular target: 3-phosphoinositide-dependent protein kinase 1 (Homo sapiens) (UniProt O15530); assay: Inhibition of recombinant PDK1 (unknown origin) at 5 uM by FRET-based Z'-LYTE assay; procedure, shortened: as §1
[10] = molecular target: Rho-associated protein kinase 1 (Homo sapiens) (UniProt Q13464); assay: Inhibition of recombinant ROCK1 (unknown origin) at 5 uM by FRET-based Z'-LYTE assay; procedure, shortened: as §2
[11] = molecular target: Receptor-type tyrosine-protein kinase FLT3 (Homo sapiens) (UniProt P36888); assay: Inhibition of recombinant FLT3 (unknown origin) at 5 uM by FRET-based Z'-LYTE assay; procedure, shortened: as §1
[12] = molecular target: Aurora kinase A (Homo sapiens) (UniProt O14965); assay: Inhibition of recombinant AURKA (unknown origin) at 5 uM by FRET-based Z'-LYTE assay; procedure, shortened: as §1
[13] = molecular target: Serine/threonine-protein kinase Chk1 (Homo sapiens) (UniProt O14757); assay: Inhibition of recombinant CHEK1 (unknown origin) at 5 uM by FRET-based Z'-LYTE assay; procedure, shortened: as §1
Serine/threonine-protein kinase Chk1 (Homo sapiens), sequence (O14757 whole entry): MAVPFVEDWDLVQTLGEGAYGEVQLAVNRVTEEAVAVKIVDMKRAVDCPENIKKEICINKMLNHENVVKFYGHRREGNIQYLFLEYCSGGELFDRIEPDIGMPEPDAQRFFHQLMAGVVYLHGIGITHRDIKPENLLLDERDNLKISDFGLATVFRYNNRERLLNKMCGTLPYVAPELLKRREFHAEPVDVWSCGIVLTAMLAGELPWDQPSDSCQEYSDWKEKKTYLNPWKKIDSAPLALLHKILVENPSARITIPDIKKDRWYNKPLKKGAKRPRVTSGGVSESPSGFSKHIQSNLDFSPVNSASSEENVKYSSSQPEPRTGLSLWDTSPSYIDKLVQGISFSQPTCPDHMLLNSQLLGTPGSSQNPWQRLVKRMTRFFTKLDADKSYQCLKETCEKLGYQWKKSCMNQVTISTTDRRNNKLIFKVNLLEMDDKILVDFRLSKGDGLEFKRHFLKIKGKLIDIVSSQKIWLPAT

[14] = molecular target: Protein kinase C beta type (Homo sapiens) (UniProt P05771); assay: Inhibition of recombinant PRKCB1 (unknown origin) at 5 uM by FRET-based Z'-LYTE assay; procedure, shortened: as §2
[15] = molecular target: Ribosomal protein S6 kinase beta-1 (Homo sapiens, UniProt P23443); assay: Inhibition of recombinant RPS6KB1 (unknown origin) at 5 uM by FRET-based Z'-LYTE assay; procedure, shortened: as §2
Ribosomal protein S6 kinase beta-1, sequence (P23443 whole entry, looked up): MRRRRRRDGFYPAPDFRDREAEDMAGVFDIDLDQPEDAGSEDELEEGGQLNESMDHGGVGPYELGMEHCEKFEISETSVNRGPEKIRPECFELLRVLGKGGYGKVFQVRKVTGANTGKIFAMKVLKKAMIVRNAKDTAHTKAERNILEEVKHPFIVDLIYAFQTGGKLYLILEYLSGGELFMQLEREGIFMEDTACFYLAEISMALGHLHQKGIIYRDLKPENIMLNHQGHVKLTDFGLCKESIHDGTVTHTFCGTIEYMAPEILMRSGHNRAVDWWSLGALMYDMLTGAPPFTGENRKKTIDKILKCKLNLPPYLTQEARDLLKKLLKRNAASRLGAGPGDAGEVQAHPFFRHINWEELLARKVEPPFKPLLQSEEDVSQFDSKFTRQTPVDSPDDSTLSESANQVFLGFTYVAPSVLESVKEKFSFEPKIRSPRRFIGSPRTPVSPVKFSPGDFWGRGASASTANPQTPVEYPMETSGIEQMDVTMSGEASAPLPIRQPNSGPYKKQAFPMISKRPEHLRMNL

[16] = molecular target: Serine/threonine-protein kinase Nek1 (Homo sapiens) (UniProt Q96PY6); assay: Inhibition of recombinant NEK1 (unknown origin) at 5 uM by FRET-based Z'-LYTE assay; procedure, shortened: as §1
Serine/threonine-protein kinase Nek1 (Homo sapiens), sequence (Q96PY6 whole entry): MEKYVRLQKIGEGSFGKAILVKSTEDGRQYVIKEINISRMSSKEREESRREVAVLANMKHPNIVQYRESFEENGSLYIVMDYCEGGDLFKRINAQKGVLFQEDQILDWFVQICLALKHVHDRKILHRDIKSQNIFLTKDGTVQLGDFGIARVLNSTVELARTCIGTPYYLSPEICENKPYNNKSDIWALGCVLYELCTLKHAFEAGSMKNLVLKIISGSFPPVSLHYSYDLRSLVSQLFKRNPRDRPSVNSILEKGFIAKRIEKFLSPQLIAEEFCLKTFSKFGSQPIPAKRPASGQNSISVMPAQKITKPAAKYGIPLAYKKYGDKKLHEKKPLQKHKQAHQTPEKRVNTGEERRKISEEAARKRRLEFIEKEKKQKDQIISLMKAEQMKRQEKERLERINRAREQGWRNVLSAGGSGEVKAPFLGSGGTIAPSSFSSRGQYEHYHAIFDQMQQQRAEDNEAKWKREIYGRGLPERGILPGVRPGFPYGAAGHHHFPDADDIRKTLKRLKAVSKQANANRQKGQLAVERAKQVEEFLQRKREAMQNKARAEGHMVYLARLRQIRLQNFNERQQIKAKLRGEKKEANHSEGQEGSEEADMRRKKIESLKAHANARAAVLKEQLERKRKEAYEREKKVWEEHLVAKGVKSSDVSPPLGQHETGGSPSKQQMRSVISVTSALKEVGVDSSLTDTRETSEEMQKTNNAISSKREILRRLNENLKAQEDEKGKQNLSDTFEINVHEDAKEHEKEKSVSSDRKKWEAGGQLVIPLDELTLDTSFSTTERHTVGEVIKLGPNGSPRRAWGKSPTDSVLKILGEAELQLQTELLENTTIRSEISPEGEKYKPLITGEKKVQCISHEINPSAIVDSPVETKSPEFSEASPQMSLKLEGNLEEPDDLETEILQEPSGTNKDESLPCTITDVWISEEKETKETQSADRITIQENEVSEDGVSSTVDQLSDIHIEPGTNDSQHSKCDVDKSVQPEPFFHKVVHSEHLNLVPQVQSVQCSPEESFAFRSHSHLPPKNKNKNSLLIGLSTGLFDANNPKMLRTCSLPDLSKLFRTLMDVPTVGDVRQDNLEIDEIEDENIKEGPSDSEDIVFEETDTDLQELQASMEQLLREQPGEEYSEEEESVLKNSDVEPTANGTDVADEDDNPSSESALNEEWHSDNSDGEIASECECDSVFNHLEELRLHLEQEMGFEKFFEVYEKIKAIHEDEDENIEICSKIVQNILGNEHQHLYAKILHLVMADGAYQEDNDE

[17] = molecular target: Dual specificity mitogen-activated protein kinase kinase 1 (Homo sapiens, UniProt Q02750); assay: Inhibition of recombinant MEK1 (unknown origin) by cascade reaction assay
[18] = molecular target: T1, Mitogen-activated protein kinase 1; assay: Inhibition of recombinant ERK2 (unknown origin) by FRET-based Z'-LYTE assay
[19] = molecular target: RAF proto-oncogene serine/threonine-protein kinase (Homo sapiens, UniProt P04049); assay: Inhibition of recombinant RAF1 (unknown origin) by cascade reaction assay
[20] = molecular target: RAC-beta serine/threonine-protein kinase (Homo sapiens, UniProt P31751); assay: Inhibition of recombinant AKT2 (unknown origin) by FRET-based Z'-LYTE assay
[21] = molecular target: RAC-alpha serine/threonine-protein kinase (Homo sapiens, UniProt P31749); assay: Inhibition of recombinant AKT1 (unknown origin) by FRET-based Z'-LYTE assay
[22] = molecular target: Serine/threonine-protein kinase PLK1 (Homo sapiens) (UniProt P53350); assay: Inhibition of recombinant PLK1 (unknown origin) at 5 uM by FRET-based Z'-LYTE assay; procedure, shortened: as §1
[23] = molecular target: Cyclin-dependent kinase 2/cyclin A (Homo sapiens) (UniProt P24941+P20248+P78396); assay: Inhibition of recombinant CDK2/cyclin A (unknown origin) at 5 uM by FRET-based Z'-LYTE assay; type: protein-complex assay; procedure, shortened: as §1
[24] = molecular target: Cyclin-dependent kinase 7/ cyclin H (Homo sapiens) (UniProt P51946+P50613); assay: Inhibition of recombinant CDK7/cyclin H/MNAT1 (unknown origin) at 5 uM after 1 hr by FRET-based adapta assay; type: protein-complex assay
Procedure, shortened: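 After inhibitor and all reaction components are added, the reaction runs for 1 h. ADP formed by the kinase displaces an antibody-tracer complex, so reduced ADP gives a high TR-FRET signal. Inhibition is calculated against a control.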

[25] = molecular target: Mast/stem cell growth factor receptor Kit (Homo sapiens) (UniProt P10721); assay: Inhibition of recombinant KIT (unknown origin) at 5 uM by FRET-based Z'-LYTE assay; procedure, shortened: as §1
Mast/stem cell growth factor receptor Kit (Homo sapiens), sequence (P10721 whole entry): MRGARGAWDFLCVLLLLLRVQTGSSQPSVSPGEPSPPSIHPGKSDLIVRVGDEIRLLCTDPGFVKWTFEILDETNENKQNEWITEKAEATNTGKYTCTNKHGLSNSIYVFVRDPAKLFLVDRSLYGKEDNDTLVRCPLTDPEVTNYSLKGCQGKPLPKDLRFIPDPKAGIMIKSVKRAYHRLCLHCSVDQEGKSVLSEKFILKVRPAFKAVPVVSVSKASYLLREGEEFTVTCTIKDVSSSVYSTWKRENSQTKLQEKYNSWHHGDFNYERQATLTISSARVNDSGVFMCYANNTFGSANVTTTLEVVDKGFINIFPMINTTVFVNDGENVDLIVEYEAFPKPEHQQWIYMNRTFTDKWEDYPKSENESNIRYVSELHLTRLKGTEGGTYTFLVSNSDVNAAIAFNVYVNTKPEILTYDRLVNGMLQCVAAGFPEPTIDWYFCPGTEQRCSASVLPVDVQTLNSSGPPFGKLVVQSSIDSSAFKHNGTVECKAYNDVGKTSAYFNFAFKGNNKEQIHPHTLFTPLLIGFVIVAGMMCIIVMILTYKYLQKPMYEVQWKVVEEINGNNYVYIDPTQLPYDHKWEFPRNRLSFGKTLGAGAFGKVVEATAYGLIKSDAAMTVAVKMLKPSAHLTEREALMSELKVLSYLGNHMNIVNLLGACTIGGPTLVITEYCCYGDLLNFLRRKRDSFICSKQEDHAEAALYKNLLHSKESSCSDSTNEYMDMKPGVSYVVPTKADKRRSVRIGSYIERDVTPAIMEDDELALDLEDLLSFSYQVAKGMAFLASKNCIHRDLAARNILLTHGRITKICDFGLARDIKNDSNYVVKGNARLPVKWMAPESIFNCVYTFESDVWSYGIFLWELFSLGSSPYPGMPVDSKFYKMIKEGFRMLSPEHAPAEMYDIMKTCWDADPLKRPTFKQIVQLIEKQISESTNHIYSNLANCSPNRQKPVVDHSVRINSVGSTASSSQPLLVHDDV

[26] = molecular target: cAMP-dependent protein kinase catalytic subunit alpha (Homo sapiens) (UniProt P17612); assay: Inhibition of recombinant PRKACA (unknown origin) at 5 uM by FRET-based Z'-LYTE assay; procedure, shortened: as §1
[27] = molecular target: Serine/threonine-protein kinase pim-1 (Homo sapiens) (UniProt P11309); assay: Inhibition of recombinant PIM1 (unknown origin) at 5 uM by FRET-based Z'-LYTE assay; procedure, shortened: as §1
[28] = molecular target: Tyrosine-protein kinase Lck (Homo sapiens) (UniProt P06239); assay: Inhibition of recombinant LCK (unknown origin) at 5 uM by FRET-based Z'-LYTE assay; procedure, shortened: as §1
[29] = molecular target: Tyrosine-protein kinase JAK3 (Homo sapiens) (UniProt P52333); assay: Inhibition of recombinant JAK3 (unknown origin) at 5 uM by FRET-based Z'-LYTE assay; procedure, shortened: as §1
[30] = molecular target: Inhibitor of nuclear factor kappa-B kinase subunit epsilon (Homo sapiens) (UniProt Q14164); assay: Inhibition of recombinant IKBKE (unknown origin) at 5 uM by FRET-based Z'-LYTE assay; procedure, shortened: as §1
Inhibitor of nuclear factor kappa-B kinase subunit epsilon (Homo sapiens), sequence (Q14164 whole entry): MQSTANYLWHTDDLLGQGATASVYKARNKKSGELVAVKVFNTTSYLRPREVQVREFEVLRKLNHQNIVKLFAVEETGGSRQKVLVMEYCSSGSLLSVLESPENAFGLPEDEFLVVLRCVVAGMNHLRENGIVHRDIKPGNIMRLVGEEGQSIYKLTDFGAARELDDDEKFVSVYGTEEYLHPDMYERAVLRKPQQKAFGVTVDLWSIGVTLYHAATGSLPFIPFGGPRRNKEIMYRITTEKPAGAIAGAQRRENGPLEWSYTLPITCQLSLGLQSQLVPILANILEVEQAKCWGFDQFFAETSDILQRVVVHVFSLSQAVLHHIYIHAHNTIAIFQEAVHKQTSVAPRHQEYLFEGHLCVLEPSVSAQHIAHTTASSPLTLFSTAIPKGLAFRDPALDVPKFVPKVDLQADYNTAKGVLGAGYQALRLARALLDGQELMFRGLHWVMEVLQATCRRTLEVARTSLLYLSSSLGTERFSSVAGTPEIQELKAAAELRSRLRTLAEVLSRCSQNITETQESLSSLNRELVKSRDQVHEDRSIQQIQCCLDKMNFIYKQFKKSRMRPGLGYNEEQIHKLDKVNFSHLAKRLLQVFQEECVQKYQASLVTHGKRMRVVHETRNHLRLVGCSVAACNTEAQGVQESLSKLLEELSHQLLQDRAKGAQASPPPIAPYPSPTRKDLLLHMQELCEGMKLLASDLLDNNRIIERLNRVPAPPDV

[31] = molecular target: MAP kinase-activated protein kinase 2 (Homo sapiens, UniProt P49137); settings: 5 uM

Compound: O=C1/C(=C/c2ccccn2)CNC/C1=C\c1ccccn1
- inhibition [1]: 17%
- inhibition [2]: 22%
- inhibition [3]: 24%
- inhibition [4]: 34%
- inhibition [5]: 37%
- inhibition [6]: 45%
- inhibition [7]: 48%
- inhibition [8]: 51%
- inhibition [9]: 54%
- inhibition [10]: 58%
- inhibition [11]: 69%
- inhibition [12]: 77%
- inhibition [13]: 90%
- inhibition [14]: 91%
- inhibition [15]: 101%
- inhibition [16]: 102%
- IC50 [17]: 1100 nM
- IC50 [18]: 4000 nM
- IC50 [19]: 1600 nM
- IC50 [20]: 20 nM
- IC50 [21]: 20 nM
- inhibition [22]: -9%
- inhibition [23]: 1%
- inhibition [24]: 3%
- inhibition [25]: 2%
- inhibition [26]: 11%
- inhibition [27]: 10%
- inhibition [28]: 13%
- inhibition [29]: 15%
- inhibition [30]: 15%
- inhibition [31]: 85%
